# Measurements as given in BindingDB's records for doi:10.1021/jm9013482 (Harvard Medical School, 2010).
# Target: Delta-type opioid receptor (Homo sapiens, UniProt P41143)
# Experiment: Displacement of [3H]naltrindole from human delta opioid receptor expressed in CHO cells
# Outline: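 CHO cells stably expressing a single human opioid receptor were grown in DMEM with 10% FBS and penicillin/streptomycin at 37 °C in 5% CO2. Their membranes were incubated with radioligand and 12 concentrations of test compound at 25 °C in 50 mM Tris-HCl, pH 7.5.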
# Sequence of Delta-type opioid receptor (P41143 whole entry): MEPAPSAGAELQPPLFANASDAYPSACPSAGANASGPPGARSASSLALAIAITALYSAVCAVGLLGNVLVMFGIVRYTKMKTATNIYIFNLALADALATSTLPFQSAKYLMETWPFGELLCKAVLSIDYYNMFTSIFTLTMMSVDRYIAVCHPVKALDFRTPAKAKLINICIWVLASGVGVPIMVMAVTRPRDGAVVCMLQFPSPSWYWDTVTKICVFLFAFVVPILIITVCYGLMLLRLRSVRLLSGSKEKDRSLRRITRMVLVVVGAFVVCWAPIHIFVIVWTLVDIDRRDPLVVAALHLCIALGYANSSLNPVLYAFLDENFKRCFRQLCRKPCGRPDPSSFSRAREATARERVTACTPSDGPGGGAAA
smiles,measurement,value
O=C(CCCCC(=O)NCc1cc2c(cc1O)[C@@]13CCCC[C@H]1[C@@H](C2)N(CC1CCC1)CC3)NCc1cc2c(cc1O)[C@@]13CCCC[C@H]1[C@@H](C2)N(CC1CCC1)CC3 [Hexanedioic Acid Bis(17-N-cyclobutylmethyl-3-hydroxymorphinan-2-methyl)amide],Ki,630 nM
